The source made the active and inactive calls. The rule behind the calls is not given here.
How the values were obtained:
MDA-MB-231 [1] = assay: Effect on NF-kappaB p52 expression in human MDA-MB-231 cells at 1 to 10 uM incubated for 72 hrs by Western blot analysis; type: functional, cell-based; conditions: dose 1-10 µM
In short: (§1)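 MDA-MB-231 cells in DMEM with 10% FBS, penicillin and streptomycin; 5,000 cells per well seeded, left overnight, then exposed to 1.0, 5.0 or 10.0 µM (from DMSO) for 72 h at 37 °C. Surviving cells lysed in RIPA with 1 mM EDTA and protease inhibitors; equal protein (BCA) immunoblotted, signals normalized to β-actin; three independent experiments, t test versus control.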

MDA-MB-231 [2] = assay: Upregulation of p-Akt expression in human MDA-MB-231 cells at 0.48 uM incubated for 5 hrs by Western blot analysis; type: functional, cell-based
In short: (§2)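 MDA-MB-231 cells in DMEM with 10% FBS and antibiotics, seeded overnight, then exposed to 0.5 µM or 0.48 µM (from DMSO) for 5 h at 37 °C. Cells washed in cold PBS, lysed in RIPA with EDTA and protease inhibitors; equal protein immunoblotted for p-Akt or NF-κB p50, normalized to β-actin; n = 3, t test versus control.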

MDA-MB-231 [3] = assay: Downregulation of NF-kappaB p50 expression in human MDA-MB-231 cells at 0.48 uM incubated for 5 hrs by Western blot analysis; type: functional, cell-based; in short: as §2
MDA-MB-231 [4] = assay: Effect on PI3K expression in human MDA-MB-231 cells at 1 to 10 uM incubated for 72 hrs by Western blot analysis; type: functional, cell-based; conditions: dose 1-10 µM; in short: as §1
MDA-MB-231 [5] = assay: Upregulation of Akt expression in human MDA-MB-231 cells at 1 to 10 uM incubated for 72 hrs by Western blot analysis; type: functional, cell-based; conditions: dose 1-10 µM; in short: as §1
MDA-MB-231 [6] = assay: Downregulation of NF kappaB p50 expression in human MDA-MB-231 cells at 1 to 10 uM incubated for 72 hrs by Western blot analysis; conditions: dose 1-10 µM
MDA-MB-231 [7] = assay: Upregulation of NF kappaB p65 expression in human MDA-MB-231 cells at 1 to 10 uM incubated for 72 hrs by Western blot analysis; type: functional, cell-based; conditions: dose 1-10 µM; in short: as §1
OVCAR-3 = assay: Cytotoxicity against human OVCAR-3 cells incubated for 72 hrs by Cell titer blue assay; type: functional, cell-based; conditions: OVCAR-3, 72 h
In short: (§3)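 Cells grown in RPMI 1640 with 10% FBS, penicillin and streptomycin at 37 °C, 5% CO₂; 5,000 log-phase cells per well seeded, left overnight, then exposed 72 h to serial dilutions from DMSO (DMSO vehicle; paclitaxel positive control). Viability read by CellTiter-Blue absorbance; IC50 relative to vehicle by nonlinear regression; triplicate, three independent experiments.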

OVCAR-5 = assay: Cytotoxicity against human OVCAR-5 cells incubated for 72 hrs by Cell titer blue assay; type: functional, cell-based; conditions: OVCAR-5, 72 h; in short: as §3
HT-29 = assay: Cytotoxicity against human HT-29 cells incubated for 72 hrs by Cell titer blue assay; type: functional, cell-based; conditions: HT-29, 72 h; in short: as §3
MDA-MB-435 = assay: Cytotoxicity against human MDA-MB-435 cells incubated for 72 hrs by Cell titer blue assay; type: functional, cell-based; conditions: MDA-MB-435, 72 h; in short: as §3
MDA-MB-231 [8] = assay: Cytotoxicity against human MDA-MB-231 cells incubated for 72 hrs by Cell titer blue assay; type: functional, cell-based; conditions: MDA-MB-231, 72 h; in short: as §3
[9] = Cytotoxicity against human FT194 cells incubated for 72 hrs by Cell titer blue assay; type: functional, cell-based; conditions: FT194, 72 h; in short: as §3
MDA-MB-231 [10] = assay: Upregulation of p-Akt expression in human MDA-MB-231 cells at 0.5 uM incubated for 5 hrs by Western blot analysis; type: functional, cell-based; in short: as §2
MDA-MB-231 [11] = assay: Downregulation of NF-kappaB p50 expression in human MDA-MB-231 cells at 0.5 uM incubated for 5 hrs by Western blot analysis; type: functional, cell-based; in short: as §2
MDA-MB-231 [12] = assay: Downregulation of NF kappaB p52 expression in human MDA-MB-231 cells at 5 to 10 uM incubated for 72 hrs by Western blot analysis; type: functional, cell-based; conditions: dose 5-10 µM; in short: as §1
[13] = biological target: Sodium/potassium-transporting ATPase (Sus scrofa); assay: Inhibition of NA+/K+ ATPase (porcine cerebral cortex) activity incubated for 15 mins in presence of ATP by ADP-Glo assay

SMILES | Activity (MDA-MB-231 [1]) | Activity (MDA-MB-231 [2]) | Activity (MDA-MB-231 [3]) | Activity (MDA-MB-231 [4]) | Activity (MDA-MB-231 [5]) | Activity (MDA-MB-231 [6]) | Activity (MDA-MB-231 [7]) | IC50 (OVCAR-3) | IC50 (OVCAR-5) | IC50 (HT-29) | IC50 (MDA-MB-435) | IC50 (MDA-MB-231 [8]) | IC50 [9] | Activity (MDA-MB-231 [10]) | Activity (MDA-MB-231 [11]) | Activity (MDA-MB-231 [12]) | IC50 [13]
C[C@H]1O[C@@H](O[C@H]2[C@@H](O)C[C@H](O[C@H]3[C@@H](O)C[C@H](O[C@H]4CC[C@@]5(C)[C@H](CC[C@@H]6[C@@H]5C[C@@H](O)[C@]5(C)[C@@H](C7=CC(=O)OC7)CC[C@]65O)C4)O[C@@H]3C)O[C@@H]2C)C[C@H](O)[C@@H]1O | inactive | Active | inactive | inactive | Active | Active | Active | – | – | – | – | – | – | – | – | – | –
CC(=O)O[C@H]1C(=O)[C@@]2(C)[C@H]([C@H](OC(=O)c3ccccc3)[C@]3(O)C[C@H](OC(=O)[C@H](O)[C@@H](NC(=O)c4ccccc4)c4ccccc4)C(C)=C1C3(C)C)[C@]1(OC(C)=O)CO[C@@H]1C[C@@H]2O [PACLITAXEL] | – | – | – | – | – | – | – | 0.0049 µM | 7.3 µM | 3.4 µM | – | – | – | – | – | – | –
CO[C@H]1C[C@H](O[C@H]2CC[C@]3(C)C4[C@H](O)C(=O)[C@]5(C)[C@@H](C6=CC(=O)OC6)CC[C@]5(O)[C@@]45O[C@H]5C[C@@H]3C2)O[C@@H](C)[C@@H]1O (stereo not given in full) | inactive | – | – | inactive | Active | Active | Active | 0.14 µM | 0.44 µM | 0.22 µM | 0.2 µM | 0.5 µM | 1.1 µM | Active | inactive | Active | 1.2 µM
